Assay results gathered from unrelated publications.
Compare with care: the assays were run in different laboratories.

`Cc1noc2c1-c1ccc(-c3cnn(C)c3)cc1C(c1ccc(Cl)cc1)=N[C@H]2CC(N)=O` gave an IC50 of 248 nM (MP46; cell growth or viability, ATP luminescence; 72 h).
The IC50 of `Cc1cccc(C)c1NC(=O)CN1CCCC1=O` is reported as 5930 nM (HepaRG; reactive oxygen species, inhibitor; 16 h).
For `COc1ccc(C[C@H](N)C(=O)N[C@H]2[C@@H](O)[C@H](n3cnc4c(N(C)C)ncnc43)O[C@@H]2CO)cc1`, the IC50 was 2030 nM (THP-1; cell growth or viability; 72 h).
The IC50 of `COc1cc([C@@H]2c3cc4c(cc3[C@@H](O[C@@H]3O[C@@H]5CO[C@@H](C)O[C@H]5[C@H](O)[C@H]3O)[C@H]3COC(=O)[C@H]23)OCO4)cc(OC)c1O` is reported as 240 nM (CAPAN-1; cell growth or viability, MTS; 72 h).
With `CC(=O)N1c2ccc(-c3ccc(C(=O)O)cc3)cc2[C@H](Nc2ccc(Cl)cc2)C[C@@H]1C` the IC50 was 104 nM (MP46; cell growth or viability, ATP luminescence; 72 h).
`CC1(P2(=O)CCCCC2)CCCCC1` gave an IC50 of over 100000 nM (SW-620; cell growth or viability, MTT; 72 h).
With `Clc1ccc(-c2cc(CNc3cccc4cccnc34)on2)c(Cl)c1` the IC50 was 14900 nM (CAPAN-1; cell growth or viability, MTS; 72 h).
The IC50 of `Cc1[nH]c2ccccc2c1CCNCc1ccc(/C=C/C(=O)NO)cc1` is reported as 27.7 nM (MP46; cell growth or viability, ATP luminescence; 72 h).
`O=C(CSc1nc2ccccc2s1)N/N=C/c1ccc(OCC(=O)Nc2ccc(Br)cc2)cc1` has an IC50 of 10200 nM (CAPAN-1; cell growth or viability, MTS; 72 h).
The IC50 of `O=c1cc(OCc2cc(-c3ccccc3)no2)c2ccccc2o1` is reported as over 100000 nM (CAPAN-1; cell growth or viability, MTS; 72 h).
`O=C(NO)c1ccc(Cn2cnc3c(Nc4ccc(F)c(Cl)c4)ncnc32)cc1` has an IC50 of 1610 nM (THP-1; cell growth or viability, MTT; 72 h).
`O=[N+]([O-])c1ccc(Sc2cccc[n+]2[O-])c2nonc12` gave an IC50 of 2790 nM (MP46; cell growth or viability, ATP luminescence; 72 h).
`CSC(=O)c1cccc2nnsc12` gave an IC50 of 10700 nM (HepaRG; reactive oxygen species, inhibitor; 16 h).
For `Cc1cc2c(C(N)=O)cccc2n1-c1nc2c(c(NCc3ccccc3)n1)CCCN2`, the IC50 was 600 nM (SW-620; cell growth or viability; 72 h).
For `N#Cc1ccc(-c2cc(COc3cc(C(F)(F)F)nc4ccccc34)on2)cc1`, the IC50 was 22500 nM (CAPAN-1; cell growth or viability, MTS; 72 h).
`O=P1(c2ccccc2)CCCCC1` has an IC50 of over 100000 nM (SW-620; cell growth or viability, MTT; 72 h).
The IC50 of `COc1ccc(Nc2ncnc3c2ncn3Cc2ccc(C(=O)NO)cc2)cc1` is reported as 420 nM (THP-1; cell growth or viability, MTT; 72 h).
The IC50 of `N/C(=N\O)c1ccc(-c2cc(CNc3cccc4cccnc34)on2)cc1` is reported as 4700 nM (CAPAN-1; cell growth or viability, MTS; 72 h).
`O=C(NO)c1ccc(Cn2cnc3c(Nc4ccc(Br)cc4F)ncnc32)cc1` gave an IC50 of 930 nM (THP-1; cell growth or viability, MTT; 72 h).
`CCS(=O)(=O)Nc1ccc(Oc2ccc(F)cc2F)c(-c2cn(C)c(=O)c3[nH]ccc23)c1` gave an IC50 of 89.2 nM (MP46; cell growth or viability, ATP luminescence; 72 h).
With `FC(F)(F)c1ccc(-c2cc(CNc3cccc4cccnc34)on2)cc1` the IC50 was 19900 nM (CAPAN-1; cell growth or viability, MTS; 72 h).
